This passage reports yeast fitness results from the RNAGym collection of RNA variant scans (doi:10.1126/science.aae0568).

Variants at the floor of the assay were thinned out.

B1: tRNA (parent)
chain: GUUCCGUUGGCGUAAUGGUAACGCGUCUCCCUCCUAAGGAGAAGACUGCGGGUUCGAGUCCCGUACGGAACG

The variants in the data set derive from B1. Put plainly: yeast fitness relative to wild type (ratio to wild type); higher = fitter; tRNA-Arg(CCU), competitive growth, 37 C, YPD. Put shortly:
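For this measurement, the tRNA-Arg(CCU) gene was varied by chemical synthesis at a 3% per-site mutation rate across 69 sites, and each variant was placed at the native genomic locus in Saccharomyces cerevisiae. The pooled strains went through a 24-hour competition in YPD at 37°C in six parallel replicates, with amplicons from start and end populations read by 100-nucleotide paired-end sequencing. Darwinian fitness relative to wild type followed from the change in each genotype's frequency. Genotypes needed ≥ 100 starting reads, and estimates < 0.5 were set to 0.5.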
In the case of GUUCCGUUGGCGUAAUGGUAACGCGUCUCCCUCCUAAGAAGAAGACUACGGGUUCGUGUCCCGUACGGAACG [G39A G48A A57U], the yeast fitness was at most 0.5.

In the case of GUUCCGUUGGCGUAAUGGUAACGCGUCUCCCUCCUAAGCAGAAGACUCCGGGUUCGAGUCCCGUACGGCACG [G39C G48C A69C], the yeast fitness is 0.57. GUUCCGUUGGCGUAAUGGUAACGCGUCUCCCUCCUAAGAAGAAGCCUGCGGGUUCGAGUCCCGUACGGCACG [G39A A45C A69C]: the yeast fitness came out at 0.804.

With GUUCCGUUGGCGUAAUGGUAACGCGUCUCCCUCCUAACGAGAAGACUGCGGGUUCGAGUCCCGAACGAAACG [G38C U64A G68A], the yeast fitness is at most 0.5. For GUUCCGUUGGCGUAAUGGUAACGCGUCUCCCUCCUAACGAGAAGACUGCGGGUUCGAGUCCCGUACGGACCG [G38C A70C], the yeast fitness was determined as 0.738. Regarding GUUCCGUUGGCGUAAUGGUAACGCGUCUCCCUCCUAAUGAGAAGACUGCGGGUUCGAGUCCCGUGCGGAACG [G38U A65G], the yeast fitness stood at 0.802. For the variant GUUCCGUUGGCGUAAUGGUAACGCGUCUCCCUCCUAAUGAGAAGACUGCGGGUUCGAGUCCCGUACGGAACG [G38U], the yeast fitness came out at 1.01. For GUUCCGUUGGCGUAAUGGUAACGCGUCUCCCUCCUAAGAAGAAGACUGCGGGUUCGACUCCCGUACGGUACG [G39A G58C A69U], the yeast fitness came out at 0.773. In the case of GUUCCGUUGGCGUAAUGGUAACGCGUCUCCCUCCUAAGCAGAAGACUGCGGGUUCGAAUCCCGUACGGAACG [G39C G58A], the yeast fitness is 0.876. In the case of GUUCCGUUGGCGUAAUGGUAACGCGUCUCCCUCCUAAGCAGAAGACUGCGGGUUCGUGUCCCGUACGGAACG [G39C A57U], the yeast fitness was determined as 0.682.

With GUUCCGUUGGCGUAAUGGUAACGCGUCUCCCUCCUAAGCAGAAGACUGCGGGUUCGGGUCCCGUACGGAACG [G39C A57G], the yeast fitness was 0.705. Consider GUUCCGUUGGCGUAAUGGUAACGCGUCUCCCUCCUAACGAGAAGACUGCGGGUUCGAGUUCCCUGCGGAACG [G38C C60U G63C A65G], for which the yeast fitness is at most 0.5. Consider GUUCCGUUGGCGUAAUGGUAACGCGUCUCCCUCCUAACGAGAAGACUGCGGGUUCGAGUCCCGCACGGAACG [G38C U64C], for which the yeast fitness was determined as 0.803.

Regarding GUUCCGUUGGCGUAAUGGUAACGCGUCUCCCUCCUAACGAGAAGACUGCGGGUUCGAGCCCCGUACGGAACG [G38C U59C], the yeast fitness is 0.711. The value for GUUCCGUUGGCGUAAUGGUAACGCGUCUCCCUCCUAAGCAGAAGACUCCGGGUUCGAGUCCCCUAGGGAACG [G39C G48C G63C C66G] was at most 0.5.

With GUUCCGUUGGCGUAAUGGUAACGCGUCUCCCUCCUAACGAGAAGACUCCGGGUUCGAGUCCCCUACGGAACG [G38C G48C G63C], the yeast fitness turned out to be 0.574.

In the case of GUUCCGUUGGCGUAAUGGUAACGCGUCUCCCUCCUAAGCAGAAGACUGCGGGUUCGAGUCCUGUACGGAACG [G39C C62U], the yeast fitness came out at 0.776. Turning to GUUCCGUUGGCGUAAUGGUAACGCGUCUCCCUCCUAAGCAGAAGACUGAGGGUUCGAGUCCCGUACGGAACG [G39C C49A], the yeast fitness is 0.664. As for GUUCCGUUGGCGUAAUGGUAACGCGUCUCCCUCCUAAGGCGAAGACUGUGGGUUCGAGUCCCGUACGGCACG [A40C C49U A69C], the figure is 0.592; as for GUUCCGUUGGCGUAAUGGUAACGCGUCUCCCUCCUAAGCAGAAGAAUGCGGGUUCGAGUGCCGUACGGAACG [G39C C46A C60G], at most 0.5. With GUUCCGUUGGCGUAAUGGUAACGCGUCUCCCUCCUAAGGCGAAGACUGCGGGUUCGGGUCGCGUACGGAACG [A40C A57G C61G], the yeast fitness is at most 0.5. On to GUUCCGUUGGCGUAAUGGUAACGCGUCUCCCUCCUAAGGCGAAGACUGCGGGUUCGGGUCUCGUACGGAACG [A40C A57G C61U], for which the yeast fitness is 0.573. Turning to GUUCCGUUGGCGUAAUGGUAACGCGUCUCCCUCCUAAGAAGAAGACUGCGGGUUCGAGUCCCGUAUGGAACG [G39A C66U], the yeast fitness was determined as 0.797. Regarding GUUCCGUUGGCGUAAUGGUAACGCGUCUCCCUCCUAAGCAGAAGACUGCGGGUUCGAGUCCCGUAUGGAACG [G39C C66U], the yeast fitness stood at 0.633. Turning to GUUCCGUUGGCGUAAUGGUAACGCGUCUCCCUCCUAAGGCGAAGAUUGCGGGUUCGAGUCCCGUGCGCAACG [A40C C46U A65G G68C], the yeast fitness was 0.59. As for GUUCCGUUGGCGUAAUGGUAACGCGUCUCCCUCCUAAGAAGAAGACUGCGGGAUCGAGUCCGGUAUGGAACG [G39A U53A C62G C66U], the figure is at most 0.5; as for GUUCCGUUGGCGUAAUGGUAACGCGUCUCCCUCCUAAGCAGAAGAUUGCGGGUUCGAGUCCCGUACGGAACG [G39C C46U], 0.98; as for GUUCCGUUGGCGUAAUGGUAACGCGUCUCCCUCCUAAGUAGAAGCCUGCGGGUUCGAGUCCCGUACGGAACG [G39U A45C], 0.851. Consider GUUCCGUUGGCGUAAUGGUAACGCGUCUCCCUCCUAACGAGAAGACUGCGGGUUCUAGUCCCGUACGGAACG [G38C G56U], for which the yeast fitness stood at 0.633. Take GUUCCGUUGGCGUAAUGGUAACGCGUCUCCCUCCUAAGCAGAAGACUGCGCGUUCGAGUCCCGUACGGAACG [G39C G51C]: the yeast fitness is 0.568.

As to GUUCCGUUGGCGUAAUGGUAACGCGUCUCCCUCCUAACCAGAAGAUUGCGGGUUCGAGUCCCGUACGGUACG [G38C G39C C46U A69U], the yeast fitness is at most 0.5. As for GUUCCGUUGGCGUAAUGGUAACGCGUCUCCCUCCUAAGGCGAAGACUGGGGGUUCGAGUCCCGUACGGAACG [A40C C49G], the yeast fitness is 0.804.

Take GUUCCGUUGGCGUAAUGGUAACGCGUCUCCCUCCUAACGAGAAGACUGCCGGUUCGAGUCCCGUACGGAACG [G38C G50C]: the yeast fitness stood at 0.562. In the case of GUUCCGUUGGCGUAAUGGUAACGCGUCUCCCUCCUAACGAGAAGACUCCGGGUUCGAGUCCCGUACGGAACG [G38C G48C], the yeast fitness was determined as 0.722. For the variant GUUCCGUUGGCGUAAUGGUAACGCGUCUCCCUCCUAACGACGAGACUGCGGGUUCGAGUCCCGUGCGGAACG [G38C G41C A42G A65G], the yeast fitness is 0.503. As for GUUCCGUUGGCGUAAUGGUAACGCGUCUCCCUCCUAAGCAGAUGACUGCGGGUUCGAGUCCCGUACGGUACG [G39C A43U A69U], the figure is 0.736; as for GUUCCGUUGGCGUAAUGGUAACGCGUCUCCCUCCUAACGAGAAGACUGCGGGUUCGAGUCGCGUAUGGUACG [G38C C61G C66U A69U], at most 0.5; as for GUUCCGUUGGCGUAAUGGUAACGCGUCUCCCUCCUAAGCAGAAGACUGCGGGUUCCAGUCCCGUACGGAACG [G39C G56C], 0.553.
